# Reference: PubChem BioAssay
# Active and inactive are the calls of the source.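 The calls were made as follows, unless noted: active = GFP response above 150% of the DMSO level; inconclusive = fewer than 70 events counted for a yeast strain; inactive = the rest.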
# Columns and labels:
# [1] = hit retest on RPL19A-GFP reporter strain – cell-based, S. cerevisiae, flow cytometry, cherry picks, mother/daughter gates, confirmation (AID 2270;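 active = GFP response below 50% of the DMSO control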); conditions: 3 h, at 10 µM, stronger effect = lower value, 100 = same GFP as DMSO wells
# [2] = yeast TOR pathway reporter LAP4-GFP change – cell-based, cherry picks, flow cytometry, mother/daughter gates, confirmation (AID 2271;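 active = GFP response above 150% of the DMSO control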;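 also: ratio of sample to DMSO plate mean so 100% equals DMSO level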); conditions: S. cerevisiae LAP4-GFP strain, 3 h, at 10 µM, stronger effect = higher value, 100 means same as DMSO control
# Summary of the method: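 System: GFP-fusion yeast strain | Input: Yeast cells seeded at OD600 of 0.2 | Technique: HT flow cytometry, GFP fluorescence channel | Read-out: % GFP response vs DMSO | Dosing: Single test-compound dose, 10 µM final | Controls: Positive rapamycin (400 ng/mL), negative DMSO | Times: 3 h treatment at 30 °C with rotation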
# [3] = TOR pathway reporter MEP2-GFP, retest of hits – S. cerevisiae, flow cytometry GFP, cherry picks, confirmation (AID 2272;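 active = GFP response above 150% of the DMSO control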;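 also: ratio of well signal to plate DMSO mean so 100% equals DMSO level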); conditions: S. cerevisiae MEP2-GFP strain, 3 h, at 10 µM, stronger effect = higher value
# [4] = yeast AGP1-GFP fluorescence change, single-dose – cell-based, flow cytometry, S. cerevisiae, cherry picks, confirmation (AID 2273);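 also: median GFP channel fluorescence over the whole cell population gate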; conditions: S. cerevisiae AGP1-GFP strain, 3 h, at 10 µM
# [5] = TOR pathway CIT2 reporter hit retest – S. cerevisiae, GFP fusion, cherry picks, mother/daughter gates, confirmation (AID 2274); conditions: S. cerevisiae CIT2-GFP strain, flow cytometry, 3 h, at 10 µM, stronger effect = higher value
# [6] = measured here: daughter cell gate
# [7] = measured here: mother cell gate
# [8] = measured here: daughter cell gate response
# [9] = measured here: mother cell gate response
Structure (SMILES),GFP response vs DMSO [1],"GFP response vs DMSO [1, 6]","GFP response vs DMSO [1, 7]",GFP response relative to DMSO [2],"GFP response relative to DMSO [2, 8]","GFP response relative to DMSO [2, 9]",GFP response vs DMSO [3],"GFP response, % of DMSO [4]","GFP response, % of DMSO [5]","GFP response, % of DMSO [5, 6]","GFP response, % of DMSO [5, 7]"
CC1CN(c2nnnn2-c2ccccc2)CC(C)O1 (stereo not drawn),99% (inactive),99.1%,99.8%,102% (inactive),101%,100%,96.2% (inactive),100% (inactive),101% (inactive),103%,99.7%
CN1CCSc2ccc(C(=O)Nc3cccc(F)c3)cc21,95.2% (inactive),91.8%,96.7%,120% (inactive),115%,121%,99.5% (inactive),97.8% (inactive),92.1% (inactive),89%,91%
O=C(N/N=C/c1cccc(Oc2ccccc2)c1)c1ccncc1,96.7% (inactive),97.3%,95.4%,107% (inactive),99%,108%,103% (inactive),103% (inactive),95.8% (inactive),97.6%,96%
COc1ccc(Sc2ncnc3onc(C)c23)cc1,96.7% (inactive),96.1%,95.4%,118% (inactive),113%,120%,103% (inactive),99.1% (inactive),95.8% (inactive),99.3%,96%
O=C(c1ccc2c(c1)OCO2)N1CCN(c2ccc(F)cc2)CC1,103% (inactive),101%,102%,90.2% (inactive),89.5%,91.1%,102% (inactive),98.5% (inactive),99.1% (inactive),96.5%,99.8%
COc1ccccc1-c1nnc(NC(=O)c2ccc3c(c2)OCO3)s1,106% (inactive),104%,108%,85.4% (inactive),84.8%,89%,97.8% (inactive),98.5% (inactive),100% (inactive),101%,99.8%
Cc1ccc(Sc2ccc([N+](=O)[O-])cc2[N+](=O)[O-])nc1,99.7% (inactive),101%,100%,103% (inactive),100%,105%,97.8% (inactive),97.4% (inactive),104% (inactive),99.7%,105%
CCCCN(CC)S(=O)(=O)c1ccc(C(=O)Nc2nnc(-c3ccccc3Cl)o2)cc1,98.8% (inactive),99.1%,98.5%,97.9% (inactive),99.2%,98.3%,109% (inactive),92.7% (inactive),98.3% (inactive),99.1%,98.5%
CCOc1ccc(-c2noc(-c3cccnc3)n2)cc1OC,97.2% (inactive),97.1%,96.4%,99.2% (inactive),99.2%,98.3%,100% (inactive),95.6% (inactive),104% (inactive),103%,98.5%
CCOC(=O)c1ccccc1NC(=O)c1c(O)c2ccccc2n(CC)c1=O,95.6% (inactive),96.9%,96.2%,101% (inactive),102%,98.3%,102% (inactive),93.7% (inactive),98.3% (inactive),99.1%,97.3%
Nc1cccnc1S(=O)(=O)c1ccccc1,98.8% (inactive),97.8%,100%,93.8% (inactive),94.1%,95.2%,100% (inactive),98.5% (inactive),99.1% (inactive),99.7%,97.7%
CCCc1[nH]nc2c1C(c1ccc(OC(=O)c3ccco3)cc1)C(C#N)=C(N)O2 (stereo not drawn),99.9% (inactive),101%,101%,91.9% (inactive),92.2%,91.6%,124% (inactive),102% (inactive),105% (inactive),108%,105%
NC(=O)C1CCN(C(=S)NCCc2ccccc2)CC1,97.3% (inactive),99.5%,97.1%,91.8% (inactive),91.3%,93.4%,99.3% (inactive),102% (inactive),101% (inactive),103%,103%
O=[N+]([O-])c1ccc(-c2cn3nc(-c4ccccc4)c(-c4ccccc4)nc3n2)cc1,102% (inactive),101%,96.2%,115% (inactive),115%,114%,227% (active),106% (inactive),109% (inactive),106%,108%
O=C1C(Cl)=C(Nc2ccccc2O)C(=O)N1c1ccccc1,97.4% (inactive),98%,97.1%,112% (inactive),108%,113%,104% (inactive),103% (inactive),99.3% (inactive),100%,98%
CC(C(=O)O)n1nc(-c2ccccc2)c2ccccc21 (stereo not drawn),97.8% (inactive),99.6%,95.3%,99.5% (inactive),101%,97.3%,99% (inactive),102% (inactive),102% (inactive),101%,101%
COc1cc(NC(=O)c2ccc(Br)cc2)ccc1NC(=O)c1cc2ccccc2o1,99.9% (inactive),99%,100%,96.2% (inactive),98.7%,98.3%,100% (inactive),95.7% (inactive),96.5% (inactive),96.5%,97.7%

Structure (SMILES),GFP response vs DMSO [1],"GFP response vs DMSO [1, 6]","GFP response vs DMSO [1, 7]",GFP response relative to DMSO [2],"GFP response relative to DMSO [2, 8]","GFP response relative to DMSO [2, 9]",GFP response vs DMSO [3],"GFP response, % of DMSO [4]","GFP response, % of DMSO [5]","GFP response, % of DMSO [5, 6]","GFP response, % of DMSO [5, 7]"
O=C(O)c1ccn2c(C(=O)c3ccc(Cl)cc3)c(-c3ccccc3)cc2c1,96.2% (inactive),92.3%,99.8%,114% (inactive),107%,115%,104% (inactive),94.7% (inactive),92.1% (inactive),89%,92.1%
C=CCOc1ccc(C(=O)n2cc(C(=O)OC)c3ccccc32)cc1,95.6% (inactive),97.1%,96.4%,96.7% (inactive),99.2%,96.1%,96.2% (inactive),101% (inactive),101% (inactive),103%,101%
O=C(Nc1ccccc1)c1c(F)cccc1F,103% (inactive),103%,103%,97% (inactive),97.5%,96.2%,105% (inactive),102% (inactive),106% (inactive),103%,107%
Cc1ccc(C(c2cc(Cl)c3cccnc3c2O)N2CCN(C)CC2)cc1 (stereo not drawn),81.4% (inactive),94.4%,67.7%,184% (active),141%,208%,116% (inactive),95.9% (inactive),119% (inactive),97.4%,113%
O=C1C2C3C=CC(CO)(O3)C2C(=O)N1c1ccc(-c2ccccc2)cc1 (stereo not drawn),109% (inactive),103%,94.9%,334% (active),156%,304%,103% (inactive),97.8% (inactive),91.5% (inactive),97.4%,82.1%
CCOC(=O)C1CCCN(C(=O)c2ccc(-c3ccc([N+](=O)[O-])cc3)o2)C1 (stereo not drawn),99.8% (inactive),100%,98.4%,101% (inactive),101%,101%,103% (inactive),99.3% (inactive),100% (inactive),97.6%,102%
COc1ccc(-c2nc3cccc(C)n3c2NCc2ccco2)cc1OC,101% (inactive),99.5%,100%,100% (inactive),101%,101%,97.2% (inactive),99.5% (inactive),97.2% (inactive),99.3%,97.1%
C/C(=N/NS(=O)(=O)c1ccccc1)c1ccc(NC(=O)C(F)(F)F)cc1,102% (inactive),103%,103%,94.2% (inactive),95%,94.6%,99.5% (inactive),91% (inactive),95% (inactive),96.4%,93.3%
Cc1ncc2c(n1)-c1cc(F)ccc1SC2,104% (inactive),105%,103%,87.6% (inactive),89.6%,85.5%,109% (inactive),94.5% (inactive),113% (inactive),116%,109%
Clc1ccccc1N=C1NN=C(c2cccs2)CS1,96.8% (inactive),93.4%,95.7%,108% (inactive),106%,113%,90.5% (inactive),98.8% (inactive),90.1% (inactive),88.4%,89.5%
O=C(Cc1ccc(Cl)cc1)Nc1ccc(Br)cn1,103% (inactive),100%,103%,108% (inactive),106%,111%,118% (inactive),113% (inactive),105% (inactive),112%,99.3%
COc1ccc(/C=N/Nc2nc(-c3cccnc3)nc3ccccc23)c(OC)c1,98% (inactive),97.6%,98.2%,96.7% (inactive),94.4%,98.3%,111% (inactive),96.8% (inactive),108% (inactive),112%,107%
O=C1c2ccsc2SCCN1Cc1cccc(F)c1,96% (inactive),95.7%,96.8%,103% (inactive),102%,104%,92.6% (inactive),89.9% (inactive),87.2% (inactive),90.2%,84.6%
O=[N+]([O-])c1cc(C(F)(F)F)ccc1NCCc1ccccn1,98.8% (inactive),99.3%,99.7%,96.5% (inactive),92.2%,96.5%,102% (inactive),98.9% (inactive),106% (inactive),106%,106%
CC(C)C(=O)NC(c1cccs1)c1cc([N+](=O)[O-])c2cccnc2c1O (stereo not drawn),95.8% (inactive),95.2%,95.8%,101% (inactive),99.1%,99.4%,94.7% (inactive),101% (inactive),98.8% (inactive),101%,99.3%
O=C1C(=O)N(Cc2ccccc2)C(c2cccc(O)c2)/C1=C(\O)c1ccc2c(c1)OCCO2 (stereo not drawn),100% (inactive),100%,100%,95% (inactive),95.6%,98.3%,100% (inactive),95.2% (inactive),108% (inactive),106%,109%
